# Experimental data taken from ChEMBL document CHEMBL1151724, “Sesquiterpene lactones from Gonospermum gomerae and G. fruticosum and their cytotoxic activities” (J Nat Prod, 2008).
# The source made the active and inactive calls. The rule behind the calls is not given here.
# Test system: HL-60
# Test: Induction of apoptosis in human HL-60 cells upto 30 uM after 48 hrs by flow cytometry
# Format: functional, cell-based
# Method in brief: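 HL-60 cells exposed to 30 µM for 48 h. Hypodiploid (apoptotic) fraction quantified by flow cytometry; average ± SE of triplicate determinations from a representative experiment.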
row,Compound,Activity
1,C=CC(C)(O)C/C=C/C(C)(O)CCC(OC(C)=O)C(=C)C (stereo unspecified),inactive
2,C=C1C(=O)O[C@H]2[C@H]1[C@@H](O)C[C@@]1(C)[C@H](O)CCC(=C)[C@@H]21,inactive
3,C=C1C(=O)O[C@H]2C[C@@]3(C)[C@H](O)CCC(=C)[C@H]3[C@@H](OC(=O)/C(C)=C/C)[C@H]12,inactive
4,C=C1C(=O)O[C@H]2/C=C(/C)[C@@H](O)CC/C(C)=C/[C@@H](OC(=O)/C(C)=C/C)[C@H]12,inactive
5,C=C1C(=O)O[C@H]2C[C@@]3(C)[C@H](O)CC[C@@](C)(O)[C@H]3[C@@H](O)[C@H]12,inactive
6,C=C1C(=O)O[C@H]2/C=C(/C)[C@@H](OC(C)=O)CC/C(C)=C/[C@@H](OC(=O)/C(C)=C/C)[C@H]12,inactive
